From PubChem
MrgX1 PAM: positive allosteric modulators of MrgX1, primary screen, HEK293 cells, Fluo-4 calcium flux; FDSS; hits give high values; B-score at 10 µM; 310,000 compounds, 0.63% hits; AID 588675, 2011;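 active = plate-corrected calcium response at least 3 library SD above typical, normal starting fluorescence, not activating the receptor alone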;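 also: compound read alongside a low EC10 to EC30 dose of BAM8-22 agonist; peak minus trough fluorescence over baseline measured at the second addition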
Target sequence (Q96LB2 whole entry, looked up): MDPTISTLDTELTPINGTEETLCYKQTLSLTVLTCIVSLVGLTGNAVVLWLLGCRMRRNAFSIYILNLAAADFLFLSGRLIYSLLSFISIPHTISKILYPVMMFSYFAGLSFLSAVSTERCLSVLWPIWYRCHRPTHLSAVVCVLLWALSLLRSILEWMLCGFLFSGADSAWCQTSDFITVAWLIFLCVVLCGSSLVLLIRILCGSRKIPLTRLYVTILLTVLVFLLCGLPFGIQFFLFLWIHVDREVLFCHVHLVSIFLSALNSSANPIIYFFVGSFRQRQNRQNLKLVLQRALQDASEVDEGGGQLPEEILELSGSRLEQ
RGS4 pot: RGS4 potentiators or activators, primary screen, cell-based, HEK293 M3R inducible RGS4, calcium flux; carbachol calcium flux Fluo4; hits give low values; B-score at 10 µM; 310,000 compounds, 0.92% hits;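 active = B-score of the integrated calcium signal more than 4 SD below the library mean, with starting fluorescence not abnormally high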;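 also: negative B-score means reduced calcium response which marks RGS4 activation or potentiation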
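System – HEK293 FlpIn-TREx cells, stable M3R, doxycycline-inducible RGS4 · Reagent – ECmax carbachol challenge · Times – compound preincubation 20 min at room temperature before agonist · Technique – Fluo4 fluorescence kinetic imaging of calcium · Measure – B score of integrated Fluo4 ratio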
MrgX1 ag: agonists of human MrgX1 receptor, primary screen, HEK293 cells, Fluo-4 calcium flux; Mas-related G-protein coupled receptor member X1 (Homo sapiens), Q96LB2; Fluo-4 calcium fluorescence, agonist mode; hits give high values; B-score at 10 µM; 310,000 compounds, 0.44% hits;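 active = calcium response B-score plate-corrected fluorescence ratio at least 3 library SD, with starting fluorescence B-score inside 5 SD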
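System: HEK293 cells stably expressing human MrgX1 receptor; Dosing: test compound in the initial addition of three; Schedule: overnight plating, then 30 min 37 °C plus 30 min room-temperature dye loading; Detection: kinetic calcium dye fluorescence, Fluo-4 NW; Controls: per-plate positive and negative controls for Z′ factor.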
RGS4 inh: RGS4 inhibitors, primary screen, cell-based, HEK293 M3R inducible RGS4, calcium flux; Regulator of G-protein signaling 4 (Homo sapiens), P49798; Fluo-4 calcium flux; hits give high values; triggered by carbachol at its EC20; B-score at 10 µM; 310,000 compounds, 0.45% hits; AID 463165, 2010;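 active = B-score, a plate-corrected calcium signal, over three deviations above library mean, with baseline fluorescence within five deviations of library mean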;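 also: RGS4 expression induced by doxycycline in cells with stable M3 receptor; B-score is computed from the integrated fluorescence ratio over baseline after carbachol; higher B-score means a larger calcium signal and so more RGS4 inhibition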
Target sequence (P49798 whole entry, looked up): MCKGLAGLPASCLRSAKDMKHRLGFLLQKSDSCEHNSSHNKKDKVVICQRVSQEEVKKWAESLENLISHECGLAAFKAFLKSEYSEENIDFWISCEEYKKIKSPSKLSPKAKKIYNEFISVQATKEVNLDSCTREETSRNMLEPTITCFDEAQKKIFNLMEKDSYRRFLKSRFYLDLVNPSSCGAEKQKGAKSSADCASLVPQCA
MrgX1 antag: antagonists of human MrgX1 receptor, primary screen, HEK293 cells, Fluo-4 calcium flux; 310,000 compounds, 1.3% hits; BAM8-22 antagonism; hits give low values; Mas-related G-protein coupled receptor member X1 (Homo sapiens), Q96LB2; B-score at 10 µM;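 active = calcium-response B-score plate-corrected more than 3 library SD below zero, starting fluorescence within 5 deviations, no agonist response on first addition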;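 also: peak minus trough fluorescence over baseline after final BAM8-22 challenge near maximal dose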
Hep lipid drop: inhibitors of hepatocyte lipid droplet formation, primary screen, imaging, high-throughput imaging, BODIPY stain; AML12 mouse hepatocytes, oleate lipid droplets; inhibition, % at 6.5 µM; 240,000 compounds, 0.4% hits;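 active = lipid droplet intensity inhibited by at least 50%, with more than 500 cells counted; inconclusive = wells with under 300 cells, treated as cytotoxic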
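Assay system: AML12 hepatocytes (mouse) / Also added: 100 µM oleic acid challenge / Times: overnight treatment with compound plus oleate / Detection: high-content imaging of BODIPY-stained droplets and DAPI nuclei / Evaluation: % inhibition of lipid droplet signal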
RGS4 act valid: reduced carbachol calcium response, RGS4-induced M3R cells, confirmation, RGS4 activator project, cell-based, HEK293 M3R/RGS4 inducible, calcium flux, duplicate; inhibition, % at 10 µM; 1,100 compounds, 89% hits; carbachol calcium flux Fluo4; shares compounds with RGS4 pot; AID 602282, 2012;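 active = inhibition above 3 SD of the buffer control wells, cut at about 41% in these data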;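 also: signal is the integrated peak-minus-minimum Fluo4 fluorescence over baseline ratio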
RGS4 act ctr: counter-screen for RGS4 activators: effect in non-induced cells; shares compounds with RGS4 pot; HEK293 M3R non-induced RGS4, Fluo4 calcium flux; after carbachol challenge at its EC90; inhibition, % at 10 µM; 1,100 compounds, 82% hits; AID 602283;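 active = inhibition exceeding 3 SD of buffer-only control wells, cut at about 26% in these data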;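 also: percent drop in integrated peak-minus-baseline over baseline Fluo4 ratio after carbachol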
RGS4 block valid: enhanced carbachol calcium response, M3R/RGS4 cells, RGS4 inhibitor project, cell-based, validation screen, HEK293 M3R/RGS4, calcium flux; shares compounds with RGS4 inh; carbachol calcium Fluo-4 fluorescence; carbachol added at its EC20; 0 = buffer wells, 100 = carbachol control; 1,700 compounds, 65% hits; calcium response, % at 10 µM;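 active = duplicate-averaged calcium response above the buffer-only control mean plus 5 SD of those controls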;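 also: integrated fluorescence ratio F max minus min over baseline F0; higher response in RGS4-induced cells means RGS4 inhibition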
RGS4 uninduced: carbachol calcium response in non-induced M3R cells, confirmation, counter-screen for RGS4 inhibitor project, cell-based, HEK293 M3R | shares compounds with RGS4 inh | AID 493000, 2010 | 1,900 compounds, 20% hits | carbachol calcium Fluo-4; submaximal (EC20) carbachol stimulus; buffer wells 0%, carbachol control wells 100% | activity (percent), % at 10 µM; call rule not given here;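 also: RGS4 induction absent so cells express M3R without RGS4; higher means more calcium signal and flags a non-specific hit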
M3R basal Ca ctr: second counter-screen for RGS4 inhibitors: non-induced cells without carbachol. shares compounds with RGS4 inh. HEK293 M3R/RGS4 non-induced, Fluo-4 calcium, no carbachol; normalised: buffer wells 0%, carbachol wells 100%. calcium response (agonist-mode artifact), % at 10 µM. 1,900 compounds, 22% hits. AID 493001;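 active = duplicate-averaged calcium rise in uninduced cells above buffer wells' mean plus 5 SD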
MrgX1 ag confirm: MrgX1 receptor agonists, duplicate retest, confirmation, HEK293 cells, Fluo-4 calcium flux. activation, % at 10 µM. 600 compounds, 78% hits. Fluo-4 calcium fluorescence, FDSS. shares compounds with MrgX1 ag;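 active = calcium signal rise, corrected for plate position, at least 3 library SD high, with starting brightness within 5 such deviations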
HEK293 Ca flux: nonspecific calcium signal in parental HEK293, confirmation, counter-screen for MrgX1 antagonist project, parental HEK293 cells, Fluo-4 calcium flux; shares compounds with MrgX1 antag; Fluo-4 calcium fluorescence, FDSS; AID 624111, 2012; fluorescence ratio F(max-min)/F0 at 10 µM; 4,000 compounds, 2% hits;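 active = duplicate-averaged calcium fluorescence ratio at least three times the standard deviation of buffer wells, a nonspecific response in parental cells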
HEK293 Ca counter: calcium response in parental HEK293 cells, primary screen, counter-screen for MrgX1 allosteric activator project, cell-based, Fluo-4 calcium flux, duplicate; fluorescence ratio F(max-min)/F0 at 10 µM; shares compounds with MrgX1 antag; AID 624114, 2012; Fluo-4 fluorescence ratio; hits give high values; 4,000 compounds, 0.4% hits;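 active = calcium fluorescence ratio, averaged over duplicates, at least 3 SD of the buffer-well ratio, meaning a nonspecific response in receptor-free cells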;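 also: untransfected parental HEK293 lacking MrgX1 used as counterscreen for MrgX1 allosteric activators; fluorescence change taken during the second addition on a kinetic imager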
HEK293 Ca cntr2: calcium response in parental HEK293 cells, primary screen, counter-screen for MrgX1 agonist project, cell-based, Fluo-4 calcium flux, duplicate, agonist mode; shares compounds with MrgX1 antag; Fluo-4 calcium fluorescence (FDSS); hits give high values; fluorescence ratio F(max-min)/F0 at 10 µM; 4,000 compounds, 8.7% hits;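 active = calcium fluorescence ratio at least three times the spread of buffer wells, meaning a non-specific response in parental cells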
Active calls of the source: *; i = inactive; ? = inconclusive; . = not tested or not shown. A selection: hits, their analogues and other compounds. The true share with any hit is near 3.8%.

SMILES | MrgX1 PAM | RGS4 pot | MrgX1 ag | RGS4 inh | MrgX1 antag | Hep lipid drop | RGS4 block valid | RGS4 uninduced | M3R basal Ca ctr | others
O=C1NC(=O)N(c2ccc3c(c2)OCO3)C(=O)/C1=C/c1cccs1 | i | i | i | 13.5* | i | 22.0 | 18.0%* | 34.5%* | i
COc1ccc(OC)c(N2C(=O)NC(=O)/C(=C/c3ccc([N+](=O)[O-])s3)C2=O)c1 | i | i | i | 5.8* | i | -1.5 | 15.0%* | i | i
O=C1NC(=O)N(Cc2ccc(F)cc2)C(=O)/C1=C/c1cccs1 | i | i | i | 30.2* | i | 11.8 | 15.0%* | i | i
CC(=O)c1ccc2c(c1)C1C(Cl)C(Sc3ccccc3[N+](=O)[O-])CC1C(c1ccccc1)N2 (centres undefined) | i | i | i | i | i | 1.2 | . | . | .
CCCCn1c(=O)c(C(=O)Nc2ncccc2C)c(O)c2ccccc21 | i | -9.48* | 35.1* | i | i | 6.2 | . | . | . | RGS4 act valid=66.5*;RGS4 act ctr=40.8*;MrgX1 ag confirm=i;HEK293 Ca flux=i;HEK293 Ca counter=i;HEK293 Ca cntr2=i
CCOC(=O)CSc1ccc(C(=O)N2CCC3(CC2)OCCO3)cc1[N+](=O)[O-] | i | i | i | i | i | 5.6 | . | . | .
CCCOP(=O)(OCCC)C(NC(=O)c1ccccc1)=C(Cl)Cl | i | i | i | i | i | 31.4 | . | . | .
Cc1ccc(/C=C2\C(=O)NC(=O)N(Cc3ccccc3Cl)C2=O)o1 | i | i | i | i | i | 4.0 | . | . | .
O=C1NC(=O)C(=Cc2coc3ccc(O)cc3c2=O)C(=O)N1 | i | i | i | 5.3* | i | 9.1 | 8.5%* | i | i
CN1C(=O)NC(=O)/C(=C\C=C\c2ccccc2[N+](=O)[O-])C1=O | i | i | i | 6.62* | i | -1.9 | 16.0%* | i | 10.5%*
COc1ccc(N2C(=O)/C(=C/c3ccc(C)o3)C(=O)NC2=S)cc1 | . | i | . | i | . | 2.6 | . | 33.0%* | 12.0%*
Cc1ccc(/C=C2\C(=O)NC(=O)N(CCc3ccc(F)cc3)C2=O)o1 | i | i | i | i | i | -0.7 | . | i | 8.5%*
O=C(O)c1sc2cc(Cl)ccc2c1Cl | i | i | i | i | i | 3.0 | . | . | .
CN1CCN(C(=O)O[C@H]2c3nccnc3C(=O)N2c2ccc(Cl)cn2)CC1 | i | i | i | i | i | 3.6 | . | . | .
CN1CCN(/N=C/c2c(O)n(Cc3ccc(F)cc3)c(=O)[nH]c2=O)CC1 | i | i | i | i | i | -6.2 | . | . | .
Cc1ccc2c(c1)=NC(=O)/C(=C/c1c(O)[nH]c(=O)[nH]c1=O)C=2 | i | i | i | i | i | -28.5 | . | i | i
COc1ccc(-c2cc(-c3ccccc3)[n+](C)c(-c3ccccc3)c2)cc1 | i | i | i | i | i | 2.5 | . | . | .
Cc1ccc(/C=C2\C(=O)NC(=S)N(c3cccc(F)c3)C2=O)o1 | i | i | i | 15.7* | i | 9.7 | 34.5%* | i | i
CCC1(c2ccccc2)C(=O)N(COC)C(=O)N(COC)C1=O | i | i | i | i | i | . | . | . | .
CN1CC(C(=O)c2cccc(C(F)(F)F)c2)C(c2ccc(Cl)cc2)C1 (centres undefined) | i | i | i | i | i | . | . | . | .
COc1ccc(NP(=O)(Oc2ccc(Cl)cc2)Oc2ccc(Cl)cc2)cc1OC | i | i | i | 11.6* | i | -42.5 | 42.5%* | i | i
C=C1C(=O)O[C@@H]2C[C@@H](C)[C@@H]3C=CC(=O)[C@@]3(C)[C@@H](OC(=O)CC(=O)O[C@H]3[C@@H]4C(=C)C(=O)O[C@@H]4C[C@@H](C)[C@@H]4C=CC(=O)[C@]43C)[C@H]12 | i | i | i | i | -5.32* | ? | . | i | 11.0%*
Cc1cc(OC(=O)c2ccco2)c2c3c(c(=O)oc2c1)CCCC3 | i | i | i | i | i | 5.0 | . | . | .
